Molecules are shown by their SMILES. “Also recorded” adds a separate entry of the source.

One series concerns the target human 5-HTR4b (Homo sapiens, UniProt Q13639). Kind of series: Luciferase-based 5-HTR4b assay in yeast. The format is cell-based. The following applies: for natural products library screening result (Z-score normalized to serotonin): 803-member library; for natural products library screening result (Z-score normalized to serotonin) / anti-infection library screening result (Z-score): singlets; for confirmation as 5-HTR4b ligand by dose response curves: 5-HTR4b assay strain vs control strain with blank plasmid in lieu of 5-HTR4b; for anti-infection library screening result (Z-score): 403-member library.

Series [1] has as its system human colon epithelial cells (Caco-2). Kind of series: Cell migration assay. It is filed as cell-based. The following applies: Caco-2, 10 μM, 48 h, vs PBS control. An outline of the steps:
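Caco-2 cells grown at 37 °C, 5% CO2 in high-glucose DMEM with 10% FBS and 1% penicillin-streptomycin. Cells at (1–2) × 10^5 cells/mL were seeded into both wells of culture inserts and left overnight to attach. Inserts were then removed and cells washed twice with PBS. […] Imaged at 0, 24 and 48 h, and the cell-free zone was measured.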

The test system is the same in series [2]. Briefly: Colon cell wound healing scratch assay. The format is cell-based. The following applies: Caco-2 scratch assay, 10 μM, 48 h, vs PBS control.
The next series concerns yeast (PPY1808). Briefly: Toxicity assessment in yeast. The format is cell-based, Saccharomyces cerevisiae. Conditions: yeast incubated 2.5 h, 0, 10 μM, 100 μM.

human 5-HTR4b, sequence (Q13639 whole entry): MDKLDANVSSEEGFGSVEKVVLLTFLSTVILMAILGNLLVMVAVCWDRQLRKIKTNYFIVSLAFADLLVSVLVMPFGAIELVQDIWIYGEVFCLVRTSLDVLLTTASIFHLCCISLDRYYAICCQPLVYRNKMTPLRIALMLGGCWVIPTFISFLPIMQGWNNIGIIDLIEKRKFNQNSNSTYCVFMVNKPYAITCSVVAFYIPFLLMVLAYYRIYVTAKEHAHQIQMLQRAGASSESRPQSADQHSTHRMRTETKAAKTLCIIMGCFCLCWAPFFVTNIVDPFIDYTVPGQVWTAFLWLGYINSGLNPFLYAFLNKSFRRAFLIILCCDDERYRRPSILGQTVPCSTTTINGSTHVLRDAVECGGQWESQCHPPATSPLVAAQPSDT

`NCCc1c[nH]c2ccc(O)cc12` [serotonin]: on human 5-HTR4b (10 μM), the “natural products library screening result (Z-score normalized to serotonin)” value is recorded as “hits”. For the same molecule, the “signal increase after activation” value on human 5-HTR4b (pH = 7, 100 mg/L serotonin, 2 h ligand incubation, 30 min luciferase substrate incubation) is 38 fold.

As for `NCCc1c[nH]c2ccccc12` [tryptamine], at human 5-HTR4b, the “confirmation as 5-HTR4b ligand by dose response curves” value (“confirmation as 5-HTR4b ligand” for short) is “confirmed”. Also, the “natural products library screening result (Z-score normalized to serotonin)” value at human 5-HTR4b (10 μM) is listed as “hits”.

For `NC(Cc1c[nH]c2ccc(O)cc12)C(=O)O` [5-HTP, D/L-5-hydroxytryptophan], the “confirmation as 5-HTR4b ligand” value at human 5-HTR4b is on record as “confirmed”. Besides, the “natural products library screening result (Z-score normalized to serotonin)” value on human 5-HTR4b (10 μM) is reported as “hits”.

`CN(C)CCc1ccc(O)cc1` [hordenine]: in series [1], the “cell motility (cell migration)” value is reported as “significantly (P < 0.01) increase cell motility; also recorded: statistically significantly different than the PBS control (P < 0.01)”. Moreover, at human 5-HTR4b (10 μM), the “anti-infection library screening result (Z-score)” value was “hits” and the “natural products library screening result (Z-score normalized to serotonin)” value is “hits”. For the same molecule, in series [2], the wound healing entry is recorded as “statistically significant increase in wound healing (P < 0.05); also recorded: statistically significantly different than the PBS control (P < 0.05)”.

`CCn1cc(C(=O)O)c(=O)c2ccc(C)nc21` [nalidixic acid]: the “confirmation as 5-HTR4b ligand” value on human 5-HTR4b was “could not confirm”. Further, the “natural products library screening result (Z-score normalized to serotonin)” value on human 5-HTR4b (10 μM) is given as “hits”.

For the molecule `Cc1nc(Nc2ccc(F)cc2)nc(N2CCc3ccccc3C2C)c1C` (centres unmarked) [revaprazan], the “cell motility (cell migration)” value is “statistically significantly different than the PBS control (P < 0.01)” in series [1] and “significantly (P < 0.01) increase cell motility” in series [1] (listed as Revaprazan). Further, at human 5-HTR4b (1 μM), the “anti-infection library screening result (Z-score)” value is on record as “hits”. In series [2], the wound healing entry is given as “statistically significant increase in wound healing (P < 0.05); also recorded: statistically significantly different than the PBS control (P < 0.05)”. In addition, the toxicity to yeast result in the series on yeast (PPY1808) was “toxic at high concentrations”.

`O=c1c2cc(O[C@@H]3O[C@H](CO)[C@@H](O)[C@H](O)[C@H]3O)c(O)cc2oc2cc(O)c([C@@H]3O[C@H](CO)[C@@H](O)[C@H](O)[C@H]3O)c(O)c12` [neomangiferin]: at human 5-HTR4b, the “confirmation as 5-HTR4b ligand” value is reported as “could not confirm”. Besides, at human 5-HTR4b (10 μM), the “natural products library screening result (Z-score normalized to serotonin)” value is “hits”.

In the case of `O=c1c(-c2ccc(O)cc2)coc2cc(O[C@@H]3O[C@H](CO)[C@@H](O)[C@H](O)[C@H]3O)cc(O)c12` [genistin], the “confirmation as 5-HTR4b ligand” value at human 5-HTR4b is given as “could not confirm”. Besides, at human 5-HTR4b (10 μM), the “natural products library screening result (Z-score normalized to serotonin)” value is recorded as “hits”.

Regarding `O=c1cc(-c2ccccc2)oc2cc(O)c(O)c(O)c12` [baicalein], at human 5-HTR4b, the “confirmation as 5-HTR4b ligand” value was “could not confirm”. Besides, the “natural products library screening result (Z-score normalized to serotonin)” value on human 5-HTR4b (10 μM) is reported as “hits”.

With `CN[C@@H]1[C@@H](O)[C@@H](O[C@@H]2[C@@H](O)[C@H](O[C@H]3O[C@H](CN)[C@@H](O)[C@H](O)[C@H]3O)[C@@H](N)C[C@H]2NC(=O)[C@@H](O)CN)OC[C@]1(C)O` [isepamicin], the “confirmation as 5-HTR4b ligand” value at human 5-HTR4b was “could not confirm”. The “anti-infection library screening result (Z-score)” value at human 5-HTR4b (1 μM) is “hits”.

In the case of `CC[n+]1c(-c2ccccc2)c2cc(N)ccc2c2ccc(N)cc21` [ethidium bromide], on human 5-HTR4b, the “confirmation as 5-HTR4b ligand” value is listed as “could not confirm”. For the same molecule, the “anti-infection library screening result (Z-score)” value at human 5-HTR4b (10 μM) was “hits”.

With `CCOc1ccc2nc3cc(N)ccc3c(N)c2c1` [ethacridine], the “cell motility (cell migration)” value in series [1] is “did not result in a significant increase”. Further, the “anti-infection library screening result (Z-score)” value on human 5-HTR4b (10 μM) is recorded as “hits”. For the same molecule, the wound healing result in series [2] is recorded as “did not result in a significant increase”. In the series with yeast (PPY1808), the toxicity to yeast entry is listed as “toxic at high concentrations”.

Regarding `COc1ccc(-c2oc3c(CC=C(C)C)c(O)cc(O)c3c(=O)c2O[C@@H]2O[C@@H](C)[C@H](O)[C@@H](O)[C@H]2O)cc1` [baohuoside I], the “confirmation as 5-HTR4b ligand” value on human 5-HTR4b is on record as “could not confirm”. Further, the “natural products library screening result (Z-score normalized to serotonin)” value at human 5-HTR4b (10 μM) is “hits”.

Consider `O=C(CC1NCCCC1O)Cn1cnc2cc(Br)c(Cl)cc2c1=O` (centres unmarked) [halofuginone], for which the “cell motility (cell migration)” value in series [1] is reported as “results only in increased wound healing”. Further, the “natural products library screening result (Z-score normalized to serotonin)” value on human 5-HTR4b (10 μM) is “hits”. In addition, the wound healing entry in series [2] is recorded as “statistically significant increase in wound healing (P < 0.05); also recorded: statistically significantly different than the PBS control (P < 0.05)”.

For `O=C(O)CCCc1c[nH]c2ccccc12` [3-indolebutyric acid], the “confirmation as 5-HTR4b ligand” value on human 5-HTR4b is “could not confirm”. For the same molecule, the “natural products library screening result (Z-score normalized to serotonin)” value on human 5-HTR4b (10 μM) is listed as “hits”.

Regarding `Nc1ccc2cc3ccc(N)cc3nc2c1` [proflavine], in series [1], the “cell motility (cell migration)” value was “did not result in a significant increase”. Moreover, the “anti-infection library screening result (Z-score)” value at human 5-HTR4b (10 μM) is given as “hits”. Moreover, the wound healing entry in series [2] is given as “did not result in a significant increase”. The toxicity to yeast result with yeast (PPY1808) is listed as “toxic at high concentrations”.

In the case of `CC1(C)C2CCC1(C)C(O)C2` (centres unmarked) [borneol], the “confirmation as 5-HTR4b ligand” value at human 5-HTR4b was “could not confirm”. The “anti-infection library screening result (Z-score)” value on human 5-HTR4b (1 μM) is “hits”.

As for `N[C@@H](Cc1c[nH]c2ccc(O)cc12)C(=O)O` [L-5-HTP, L-5-hydroxytryptophan], the “natural products library screening result (Z-score normalized to serotonin)” value on human 5-HTR4b (10 μM) is recorded as “hits”.

For the molecule `O=C(Nc1ccc(O)cc1)c1ccccc1O` [osalmid], the “confirmation as 5-HTR4b ligand” value on human 5-HTR4b is given as “could not confirm”. Moreover, the “anti-infection library screening result (Z-score)” value at human 5-HTR4b (1 μM) is “hits”.

(Values after PMC6929040 (ACS Synthetic Biology, 2019).)
